Measurements published in ChEMBL document CHEMBL1128480 (J Med Chem, 1995).

Key:
Rattus norvegicus [1] = organism: Rattus norvegicus; assay: Effect on [3H]sradipine binding to rat heart.
Summary of the method: (§1)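 Sprague Dawley rat ventricle microsomes were prepared in 50 mM Tris with PMSF (pH 7.4), with a final 100 000g spin. Membranes (0.3 mg protein/mL) were preincubated 5 min with compound (10⁻⁶–10⁻¹¹ M), then given 0.2 nM [³H]-(+)-methylisradipine with 0.5 mM CaCl₂ for 60 min at room temperature. Filter-bound label was counted. Nonspecific binding was taken from 1 μM isradipine. Experiments were repeated 2–3 times in triplicate, with LIGAND analysis.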

Cavia porcellus [2] = organism: Cavia porcellus; assay: Effect on [3H]sradipine binding to guinea pig ileum.
Summary of the method: (§2)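 Guinea pig ileal longitudinal-muscle microsomes were prepared in 50 mM Tris with PMSF (pH 7.0) and spun down at 45 000g. Membranes (0.3 mg protein/mL) were preincubated 5 min with compound (10⁻⁶–10⁻¹¹ M), then incubated 60 min at room temperature with 0.2 nM [³H]-(+)-methylisradipine and 0.5 mM CaCl₂. Samples were filtered and counted. Nonspecific binding was set with 1 μM isradipine. Runs were 2–3 times in triplicate, analysed with LIGAND.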

[3] = Concentration displacing [3H]sradipine binding to rat heart.; summary of the method: as §1
[4] = Concentration displacing [3H]-sradipine binding to rat brain; assay type: tissue-based
Summary of the method: (§3)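 Whole Sprague Dawley rat brain was homogenized in 25 mM HEPES/NaOH with 0.32 M sucrose and 0.1 mM PMSF (pH 7.4), and pellets were collected by centrifugation. Microsomes (0.3 mg protein/mL) received compound (10⁻⁶–10⁻¹¹ M) for a 5-min preincubation. Then 0.2 nM [³H]-(+)-methylisradipine was added with 0.5 mM CaCl₂, for 60 min at room temperature, followed by filtration and scintillation counting. Nonspecific binding was defined with 1 μM isradipine. Runs were 2–3 times in triplicate, fitted with LIGAND.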

Rattus norvegicus [5] = organism: Rattus norvegicus; assay: Effect on [3H]sradipine binding to rat brain.; assay type: tissue-based; summary of the method: as §3
Cavia porcellus [6] = organism: Cavia porcellus; assay: Concentration displacing [3H]-sradipine binding to guinea pig ileum.; summary of the method: as §2
Rattus norvegicus [7] = organism: Rattus norvegicus; assay: Effect on [3H]sradipine binding to rat brain; assay type: tissue-based; summary of the method: as §3
[8] = Concentration inhibiting [3H]sradipine binding to rat brain.; assay type: tissue-based; summary of the method: as §3
[9] = Concentration displacing [3H]sradipine binding to rat brain.; assay type: tissue-based; summary of the method: as §3

Row | SMILES | Bmax (Rattus norvegicus [1]) | Bmax (Cavia porcellus [2]) [fmol/mg] | Ki [3] [nM] | Ki [4] [nM] | Bmax (Rattus norvegicus [5]) [fmol/mg] | Ki (Cavia porcellus [6]) [nM] | Bmax (Rattus norvegicus [7]) [fmol/mg] | Ki [8] [nM] | Ki [9] [nM]
1 | COC(=O)C1=C(C)NC(C)=C(C(=O)OC[C@H]2CCCO2)[C@H]1c1ccccc1[N+](=O)[O-] (stereo in doubt) | 84.7 fM/mg | 269 | 1 | 0.67 | 79.7 | 2.04 | – | – | –
2 | CO/C(O)=C1\C(C)=NC(C)=C(C(=O)OC[C@H]2CCCO2)[C@@H]1c1ccccc1[N+](=O)[O-] | 81.4 fmol/mg | 250 | 5.95 | 17.7 | – | 11.1 | 79.1 | – | –
3 | COC(=O)C1=C(C)NC(C)=C(C(=O)OC[C@@H]2CCCO2)[C@@H]1c1ccccc1[N+](=O)[O-] (stereo in doubt) | 65.3 fmol/mg | 261 | 13 | – | – | 24.8 | 77.2 | 18.1 | –
4 | CO/C(O)=C1\C(C)=NC(C)=C(C(=O)OC[C@@H]2CCCO2)[C@H]1c1ccccc1[N+](=O)[O-] | 74.9 fmol/mg | 299 | 0.6 | – | 74.9 | 0.96 | – | – | 0.58
